The subject of one assay is MCF7. As to the kind of experiment: In vitro cytotoxicity against hormone-responsive MCF-7 cell line. Particulars: Homo sapiens. In kind it is functional, cell-based. In short, it runs like this:
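MCF-7 cells kept in DMEM with L-glutamine, gentamycin, fungisone, insulin and 5% FBS. For the assay, 5 × 10³ cells/well were plated in DMEM with 2% carbon-stripped FBS and held 24 h at 37 °C. Compounds were then added in fresh medium for 24 h. Viable cells were read by MTT, triplicate wells per concentration, and IC50 was taken from four concentrations.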

Assay [1] is described as follows: (§1) Inhibition of calmodulin-dependent Phosphodiesterase. In short, it runs like this: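 Calmodulin-dependent cAMP phosphodiesterase assayed with cyclic [8-3H]AMP as substrate. Tritiated AMP was converted to adenosine by snake venom 5'-nucleotidase, and nucleosides were separated from substrate on Dowex anion exchange resin with 3 mM acetic acid. Basal, calmodulin-independent activity was taken with 1 mM EGTA. Compounds were added in DMSO at several concentrations. IC50 is the mean of triplicates ± standard error.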

A short description of assay [2]: as §1. The source holds these as a separate data set.

As for `CC/C(=C(\c1ccc(O)cc1)c1ccc(OCCN(C)C)cc1)c1ccccc1`, the half-maximal inhibitory concentration (IC50) in the assay with MCF7 stood at 15.5 µM; in assay [1], 19 µM.

In the case of `CC/C(=C(\c1ccc(I)cc1)c1ccc(OCCCCN(C)C)cc1)c1ccccc1`, half-maximal inhibition in assay [1] (IC50) required 1.3 µM.

Consider `CC/C(=C(\c1ccc(I)cc1)c1ccc(OCCN2CCCC2)cc1)c1ccccc1` [IDOXIFENE], for which the results for the IC50 (in the assay with MCF7; in assay [1]) were 7.3 µM and 1.5 µM, respectively.

In assay [1], `CCCCc1ccc(/C(=C(\CC)c2ccccc2)c2ccc(OCCN3CCCC3)cc2)cc1` registered an IC50 of 1.8 µM.

As for `C#Cc1ccc(/C(=C(\CC)c2ccccc2)c2ccc(OCCN3CCCC3)cc2)cc1`, the half-inhibitory concentration (IC50) was 14.7 µM with MCF7 and 3.3 µM in assay [1].

Turning to `CC/C(=C(\c1ccc(I)cc1)c1ccc(OCCCN(C)C)cc1)c1ccccc1`, in assay [1], the half-inhibitory concentration (IC50) amounted to 1.4 µM.

`CC/C(=C(\c1ccc(I)cc1)c1ccc(OCCN(C)C)cc1)c1ccccc1` returned a concentration for half-maximal inhibition (IC50) in assay [1] of 2.3 µM.

`CCCCc1ccc(/C(=C(\CC)c2ccccc2)c2ccc(OCCN(C)C)cc2)cc1` returned a half-inhibitory concentration (IC50) in assay [1] of 3.7 µM.

As to `CC/C(=C(\c1ccc(I)cc1)c1ccc(OCCCCN2CCCC2)cc1)c1ccccc1`, the IC50 came out at 4 µM in the assay on MCF7 and 1 µM in assay [1].

As for `C#Cc1ccc(/C(=C(\CC)c2ccccc2)c2ccc(OCCN(C)C)cc2)cc1`, the IC50 in assay [1] was 4.6 µM.

For `CC/C(=C(\c1ccccc1)c1ccc(OCCN(C)C)cc1)c1ccccc1` [TAMOXIFEN], the half-inhibitory concentration (IC50) was 14 µM in the assay with MCF7 and 6.8 µM in assay [2].

With `CC/C(=C(\c1ccc(I)cc1)c1ccc(OCCCN2CCCC2)cc1)c1ccccc1`, the concentration for half-maximal inhibition (IC50) in the assay with MCF7 worked out at 4.5 µM; in assay [1], 1.1 µM.

The IC50 is the concentration that gives 50% inhibition. The low end stands for greater potency in that assay, the high end for weaker potency in that assay.

These data come from ChEMBL document CHEMBL1128750 (J Med Chem, 1995).
